Experimental data published in ChEMBL document CHEMBL4145598, “Discovery and Development of 8-Substituted Cycloberberine Derivatives as Novel Antibacterial Agents against MRSA” (ACS Med Chem Lett, 2018).

Legend:
Type in all cases: functional
Staphylococcus aureus [1] = experiment: Antimicrobial activity against methicillin-sensitive Staphylococcus aureus ATCC 29213 after 18 hrs by agar dilution assay; conditions: ATCC 29213, 18 h
Staphylococcus aureus [2] = experiment: Antimicrobial activity against methicillin-sensitive Staphylococcus aureus isolate 15 after 18 hrs by agar dilution assay; conditions: isolate 15, 18 h
Staphylococcus aureus [3] = experiment: Antimicrobial activity against methicillin-sensitive Staphylococcus aureus isolate 13-17 after 18 hrs by agar dilution assay; conditions: isolate 13-17, 18 h
Staphylococcus aureus [4] = experiment: Antimicrobial activity against methicillin-sensitive Staphylococcus aureus isolate 13-19 after 18 hrs by agar dilution assay; conditions: isolate 13-19, 18 h
Staphylococcus aureus [5] = experiment: Antimicrobial activity against methicillin-sensitive Staphylococcus aureus isolate 13-20 after 18 hrs by agar dilution assay; conditions: isolate 13-20, 18 h
Staphylococcus aureus [6] = experiment: Antimicrobial activity against methicillin-sensitive Staphylococcus aureus isolate 13-21 after 18 hrs by agar dilution assay; conditions: isolate 13-21, 18 h
[7] = test system: Staphylococcus epidermidis; experiment: Antimicrobial activity against methicillin-sensitive Staphylococcus epidermidis ATCC 12228 after 18 hrs by agar dilution assay; conditions: ATCC 12228, 18 h
[8] = test system: Staphylococcus epidermidis; experiment: Antimicrobial activity against methicillin-sensitive Staphylococcus epidermidis isolate 13-1 after 18 hrs by agar dilution assay; conditions: isolate 13-1, 18 h
[9] = test system: Staphylococcus saprophyticus; experiment: Antimicrobial activity against Staphylococcus saprophyticus ATCC 15305 after 18 hrs by agar dilution assay; conditions: ATCC 15305, 18 h
Staphylococcus hominis = experiment: Antimicrobial activity against Staphylococcus hominis ATCC 35982 after 18 hrs by agar dilution assay; conditions: ATCC 35982, 18 h
Staphylococcus aureus [10] = experiment: Antimicrobial activity against methicillin-resistant Staphylococcus aureus ATCC 33591 after 18 hrs by agar dilution assay; conditions: ATCC 33591, 18 h
Summary of the method: (§1)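 Drug-resistant S. aureus (MRSA/VISA) panel. It includes ATCC reference strains and clinical isolates from patients in Chinese hospitals. MIC was determined by standard methods and reported in μg/mL, with levofloxacin as the reference drug.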

Staphylococcus aureus [11] = experiment: Antimicrobial activity against methicillin-resistant Staphylococcus aureus isolate 13-18 after 18 hrs by agar dilution assay; conditions: isolate 13-18, 18 h; summary of the method: as §1
Staphylococcus aureus [12] = experiment: Antimicrobial activity against methicillin-resistant Staphylococcus aureus isolate 13-23 after 18 hrs by agar dilution assay; conditions: isolate 13-23, 18 h; summary of the method: as §1
Staphylococcus aureus [13] = experiment: Antimicrobial activity against methicillin-resistant Staphylococcus aureus isolate 12-3 after 18 hrs by agar dilution assay; conditions: isolate 12-3, 18 h; summary of the method: as §1
Staphylococcus aureus [14] = experiment: Antimicrobial activity against methicillin-resistant Staphylococcus aureus isolate 12-8 after 18 hrs by agar dilution assay; conditions: isolate 12-8, 18 h; summary of the method: as §1
Staphylococcus aureus [15] = experiment: Antimicrobial activity against methicillin-resistant Staphylococcus aureus isolate 12-13 after 18 hrs by agar dilution assay; conditions: isolate 12-13, 18 h; summary of the method: as §1
Staphylococcus aureus [16] = experiment: Antimicrobial activity against methicillin-resistant Staphylococcus aureus isolate 12-16 after 18 hrs by agar dilution assay; conditions: isolate 12-16, 18 h; summary of the method: as §1
Staphylococcus aureus [17] = experiment: Antimicrobial activity against methicillin-resistant Staphylococcus aureus ATCC-BAA-1708 after 18 hrs by agar dilution assay; conditions: ATCC-BAA-1708, 18 h; summary of the method: as §1
Staphylococcus aureus [18] = experiment: Antimicrobial activity against vancomycin-intermediate Staphylococcus aureus ATCC 700698 after 18 hrs by agar dilution assay; conditions: ATCC 700698, 18 h
Summary of the method: (§2)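 MICs in μg/mL against drug-resistant S. aureus (MRSA/VISA) by standard methods, with levofloxacin as the reference drug. ATCC strains were used.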

Staphylococcus aureus [19] = experiment: Antimicrobial activity against vancomycin-intermediate Staphylococcus aureus ATCC 700699 after 18 hrs by agar dilution assay; conditions: ATCC 700699, 18 h; summary of the method: as §2

C[C@H]1COc2c(N3CCN(C)CC3)c(F)cc3c(=O)c(C(=O)O)cn1c23.C[C@H]1COc2c(N3CCN(C)CC3)c(F)cc3c(=O)c(C(=O)O)cn1c23.O [LEVOFLOXACIN]
MIC (Staphylococcus aureus [1]): 0.06 µg/mL | MIC (Staphylococcus aureus [2]): 0.125 µg/mL | MIC (Staphylococcus aureus [3]): 0.125 µg/mL | MIC (Staphylococcus aureus [4]): 0.5 µg/mL | MIC (Staphylococcus aureus [5]): 0.125 µg/mL | MIC (Staphylococcus aureus [6]): 0.25 µg/mL | MIC [7]: 0.06 µg/mL | MIC [8]: 0.125 µg/mL | MIC [9]: 0.5 µg/mL | MIC (Staphylococcus hominis): 0.125 µg/mL | MIC (Staphylococcus aureus [10]): 0.125 µg/mL | MIC (Staphylococcus aureus [11]): 32 µg/mL | MIC (Staphylococcus aureus [12]): 32 µg/mL | MIC (Staphylococcus aureus [13]): 32 µg/mL | MIC (Staphylococcus aureus [14]): 32 µg/mL | MIC (Staphylococcus aureus [15]): 32 µg/mL | MIC (Staphylococcus aureus [16]): 32 µg/mL | MIC (Staphylococcus aureus [17]): 16 µg/mL | MIC (Staphylococcus aureus [18]): 32 µg/mL | MIC (Staphylococcus aureus [19]): 2 µg/mL

COc1ccc2c(c[n+]3c4c2ccc2c5c(cc(c24)CC3)OCO5)c1NC(=O)CC1CCCC1.[Cl-]
MIC (Staphylococcus aureus [1]): 8 µg/mL | MIC (Staphylococcus aureus [2]): 8 µg/mL | MIC (Staphylococcus aureus [3]): 8 µg/mL | MIC (Staphylococcus aureus [4]): 8 µg/mL | MIC (Staphylococcus aureus [5]): 8 µg/mL | MIC (Staphylococcus aureus [6]): 8 µg/mL | MIC [7]: 8 µg/mL | MIC [8]: 8 µg/mL | MIC [9]: 32 µg/mL | MIC (Staphylococcus hominis): 8 µg/mL | MIC (Staphylococcus aureus [10]): 8 µg/mL | MIC (Staphylococcus aureus [11]): 8 µg/mL | MIC (Staphylococcus aureus [12]): 8 µg/mL | MIC (Staphylococcus aureus [13]): 8 µg/mL | MIC (Staphylococcus aureus [14]): 8 µg/mL | MIC (Staphylococcus aureus [15]): 16 µg/mL | MIC (Staphylococcus aureus [16]): 8 µg/mL | MIC (Staphylococcus aureus [17]): 4 µg/mL | MIC (Staphylococcus aureus [18]): 64 µg/mL | MIC (Staphylococcus aureus [19]): 4 µg/mL

CCC(=O)COc1c(OC)ccc2c1c[n+]1c3c2ccc2c4c(cc(c23)CC1)OCO4.[Br-]
MIC (Staphylococcus aureus [1]): > 64 µg/mL | MIC (Staphylococcus aureus [2]): > 64 µg/mL | MIC (Staphylococcus aureus [3]): > 64 µg/mL | MIC (Staphylococcus aureus [4]): > 64 µg/mL | MIC (Staphylococcus aureus [5]): > 64 µg/mL | MIC (Staphylococcus aureus [6]): > 64 µg/mL | MIC [7]: > 64 µg/mL | MIC [8]: > 64 µg/mL | MIC [9]: > 64 µg/mL | MIC (Staphylococcus hominis): > 64 µg/mL | MIC (Staphylococcus aureus [10]): > 64 µg/mL | MIC (Staphylococcus aureus [11]): > 64 µg/mL | MIC (Staphylococcus aureus [12]): > 64 µg/mL | MIC (Staphylococcus aureus [13]): > 64 µg/mL | MIC (Staphylococcus aureus [14]): > 64 µg/mL | MIC (Staphylococcus aureus [15]): > 64 µg/mL | MIC (Staphylococcus aureus [16]): > 64 µg/mL | MIC (Staphylococcus aureus [17]): > 64 µg/mL | MIC (Staphylococcus aureus [18]): > 64 µg/mL | MIC (Staphylococcus aureus [19]): > 64 µg/mL

COc1ccc2c(c[n+]3c4c2ccc2c5c(cc(c24)CC3)OCO5)c1O.[Cl-]
MIC (Staphylococcus aureus [1]): 0.25 µg/mL | MIC (Staphylococcus aureus [2]): 4 µg/mL | MIC (Staphylococcus aureus [3]): 0.25 µg/mL | MIC (Staphylococcus aureus [4]): 0.5 µg/mL | MIC (Staphylococcus aureus [5]): 0.25 µg/mL | MIC (Staphylococcus aureus [6]): 0.5 µg/mL | MIC [7]: 0.5 µg/mL | MIC [8]: 0.5 µg/mL | MIC [9]: > 64 µg/mL | MIC (Staphylococcus hominis): 0.5 µg/mL | MIC (Staphylococcus aureus [10]): 0.25 µg/mL | MIC (Staphylococcus aureus [11]): 0.25 µg/mL | MIC (Staphylococcus aureus [12]): 0.25 µg/mL | MIC (Staphylococcus aureus [13]): 0.25 µg/mL | MIC (Staphylococcus aureus [14]): 0.5 µg/mL | MIC (Staphylococcus aureus [15]): 1 µg/mL | MIC (Staphylococcus aureus [16]): 0.5 µg/mL | MIC (Staphylococcus aureus [17]): 0.5 µg/mL | MIC (Staphylococcus aureus [18]): 0.5 µg/mL | MIC (Staphylococcus aureus [19]): 0.25 µg/mL

COc1ccc2c(c[n+]3c4c2ccc2c5c(cc(c24)CC3)OCO5)c1OCC(=O)c1ccccc1.[Br-]
MIC (Staphylococcus aureus [1]): 16 µg/mL | MIC (Staphylococcus aureus [2]): 32 µg/mL | MIC (Staphylococcus aureus [3]): 16 µg/mL | MIC (Staphylococcus aureus [4]): 16 µg/mL | MIC (Staphylococcus aureus [5]): 32 µg/mL | MIC (Staphylococcus aureus [6]): 16 µg/mL | MIC [7]: 8 µg/mL | MIC [8]: 64 µg/mL | MIC [9]: 16 µg/mL | MIC (Staphylococcus hominis): 32 µg/mL | MIC (Staphylococcus aureus [10]): 16 µg/mL | MIC (Staphylococcus aureus [11]): 32 µg/mL | MIC (Staphylococcus aureus [12]): 16 µg/mL | MIC (Staphylococcus aureus [13]): 16 µg/mL | MIC (Staphylococcus aureus [14]): 16 µg/mL | MIC (Staphylococcus aureus [15]): 32 µg/mL | MIC (Staphylococcus aureus [16]): 32 µg/mL | MIC (Staphylococcus aureus [17]): 32 µg/mL | MIC (Staphylococcus aureus [18]): > 64 µg/mL | MIC (Staphylococcus aureus [19]): > 64 µg/mL

COc1ccc2c(c[n+]3c4c2ccc2c5c(cc(c24)CC3)OCO5)c1NC(=O)c1ccccn1.[Cl-]
MIC (Staphylococcus aureus [1]): > 64 µg/mL | MIC (Staphylococcus aureus [2]): > 64 µg/mL | MIC (Staphylococcus aureus [3]): > 64 µg/mL | MIC (Staphylococcus aureus [4]): > 64 µg/mL | MIC (Staphylococcus aureus [5]): > 64 µg/mL | MIC (Staphylococcus aureus [6]): > 64 µg/mL | MIC [7]: > 64 µg/mL | MIC [8]: > 64 µg/mL | MIC [9]: > 64 µg/mL | MIC (Staphylococcus hominis): > 64 µg/mL | MIC (Staphylococcus aureus [10]): > 64 µg/mL | MIC (Staphylococcus aureus [11]): > 64 µg/mL | MIC (Staphylococcus aureus [12]): > 64 µg/mL | MIC (Staphylococcus aureus [13]): > 64 µg/mL | MIC (Staphylococcus aureus [14]): > 64 µg/mL | MIC (Staphylococcus aureus [15]): > 64 µg/mL | MIC (Staphylococcus aureus [16]): > 64 µg/mL | MIC (Staphylococcus aureus [17]): > 64 µg/mL | MIC (Staphylococcus aureus [18]): > 64 µg/mL | MIC (Staphylococcus aureus [19]): > 64 µg/mL

COc1ccc2c(c[n+]3c4c2ccc2c5c(cc(c24)CC3)OCO5)c1OCC(=O)C(C)(C)C.[Br-]
MIC (Staphylococcus aureus [1]): 32 µg/mL | MIC (Staphylococcus aureus [2]): 64 µg/mL | MIC (Staphylococcus aureus [3]): 32 µg/mL | MIC (Staphylococcus aureus [4]): 32 µg/mL | MIC (Staphylococcus aureus [5]): 32 µg/mL | MIC (Staphylococcus aureus [6]): 32 µg/mL | MIC [7]: 32 µg/mL | MIC [8]: 32 µg/mL | MIC [9]: 32 µg/mL | MIC (Staphylococcus hominis): 16 µg/mL | MIC (Staphylococcus aureus [10]): 32 µg/mL | MIC (Staphylococcus aureus [11]): 32 µg/mL | MIC (Staphylococcus aureus [12]): 32 µg/mL | MIC (Staphylococcus aureus [13]): 32 µg/mL | MIC (Staphylococcus aureus [14]): 64 µg/mL | MIC (Staphylococcus aureus [15]): 32 µg/mL | MIC (Staphylococcus aureus [16]): 32 µg/mL | MIC (Staphylococcus aureus [17]): 32 µg/mL | MIC (Staphylococcus aureus [18]): > 64 µg/mL | MIC (Staphylococcus aureus [19]): > 64 µg/mL

COc1ccc2c(c[n+]3c4c2ccc2c5c(cc(c24)CC3)OCO5)c1NCc1ccco1.[Cl-]
MIC (Staphylococcus aureus [1]): 32 µg/mL | MIC (Staphylococcus aureus [2]): 32 µg/mL | MIC (Staphylococcus aureus [3]): 32 µg/mL | MIC (Staphylococcus aureus [4]): 16 µg/mL | MIC (Staphylococcus aureus [5]): 32 µg/mL | MIC (Staphylococcus aureus [6]): 32 µg/mL | MIC [7]: 32 µg/mL | MIC [8]: 64 µg/mL | MIC [9]: 32 µg/mL | MIC (Staphylococcus hominis): 32 µg/mL | MIC (Staphylococcus aureus [10]): 64 µg/mL | MIC (Staphylococcus aureus [11]): 64 µg/mL | MIC (Staphylococcus aureus [12]): 64 µg/mL | MIC (Staphylococcus aureus [13]): 32 µg/mL | MIC (Staphylococcus aureus [14]): 64 µg/mL | MIC (Staphylococcus aureus [15]): 32 µg/mL | MIC (Staphylococcus aureus [16]): 64 µg/mL | MIC (Staphylococcus aureus [17]): > 64 µg/mL | MIC (Staphylococcus aureus [18]): > 64 µg/mL | MIC (Staphylococcus aureus [19]): > 64 µg/mL
